ChEMBL document CHEMBL3621045, “Structural Insights Lead to a Negamycin Analogue with Improved Antimicrobial Activity against Gram-Negative Pathogens” (ACS Med Chem Lett, 2015)
Converted amounts (≈) assume the structure as drawn.

Tests used:
Pseudomonas aeruginosa [1] = test: Antibacterial activity against mexABCDXY-deficient Pseudomonas aeruginosa PAO1; format: functional
Pseudomonas aeruginosa [2] = test: Antibacterial activity against Pseudomonas aeruginosa PAO1; format: functional
Escherichia coli [3] = test: microbe, parasite or virus in culture; conditions: ATCC 25922
Klebsiella pneumoniae = test: Antibacterial activity against Klebsiella pneumoniae ATCC 700603; format: functional
Escherichia coli [4] = test: Inhibition of transcription-translation process in Escherichia coli; format: functional; conditions: Escherichia coli
Acinetobacter baumannii = test: Antibacterial activity against Acinetobacter baumannii ARC 3495; format: functional
Escherichia coli [5] = test: microbe, parasite or virus in culture; conditions: ATCC 25922; remark: listed apart in the source
Pseudomonas aeruginosa [6] = test: Ratio of MIC for Pseudomonas aeruginosa PAO1 to MIC for mexABCDXY-deficient Pseudomonas aeruginosa PAO1; format: functional
Method in brief: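 MICs in μg/mL were determined for P. aeruginosa PAO1 and its isogenic efflux-pump knockout strain. Analogues were tested up to their highest soluble concentrations. The value is the parent-strain MIC divided by the knockout-strain MIC.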

| Molecule | MIC (Pseudomonas aeruginosa [1]) | MIC (Pseudomonas aeruginosa [2]) | MIC (Escherichia coli [3]) | MIC (Klebsiella pneumoniae) | IC50 (Escherichia coli [4]) | MIC (Acinetobacter baumannii) | MIC (Escherichia coli [5]) | Ratio (Pseudomonas aeruginosa [6]) |
| --- | --- | --- | --- | --- | --- | --- | --- | --- |
| CNCCCNC[C@H](O)C[C@@H](N)CC(=O)NN(C)CC(=O)O | 256 µg/mL (≈ 801 µM) | 256 µg/mL (≈ 801 µM) | 256 µg/mL (≈ 801 µM) | 64 µg/mL (≈ 200 µM) | 5.8 µM | 64 µg/mL (≈ 200 µM) | 256 µg/mL (≈ 801 µM) |  |
| CN(CC(=O)O)NC(=O)C[C@@H](N)C[C@H](O)CN |  | 256 µg/mL (≈ 1030 µM) |  | 256 µg/mL (≈ 1030 µM) | 12 µM | 128 µg/mL (≈ 516 µM) | 512 µg/mL (≈ 2060 µM) |  |
| NC[C@H](O)C[C@@H](N)CC(=O)NOCC(=O)O |  | > 256 µg/mL |  | > 256 µg/mL | > 100 µM | > 256 µg/mL | > 256 µg/mL |  |
| GENTAMICIN | 0.13 µg/mL | 1 µg/mL |  | 8 µg/mL |  | > 64 µg/mL |  |  |
| CN(C)[C@@H]1C(O)=C(C(N)=O)C(=O)[C@@]2(O)C(O)=C3C(=O)c4c(O)cccc4[C@@](C)(O)[C@H]3C[C@@H]12 [TETRACYCLINE] | 0.25 µg/mL (≈ 0.563 µM) | 32 µg/mL (≈ 72 µM) | 0.5 µg/mL (≈ 1.13 µM) | 16 µg/mL (≈ 36 µM) | 1.4 µM | > 64 µg/mL | 1 µg/mL (≈ 2.25 µM) | 128 |
| CN(CC(=O)O)NC(=O)C[C@H](N)C[C@H](O)CN |  | > 1020 µg/mL |  | 1020 µg/mL (≈ 4120 µM) | 51 µM | 512 µg/mL (≈ 2060 µM) | 1020 µg/mL (≈ 4120 µM) |  |
| NC[C@H](O)C[C@@H](N)CC(=O)NNCC(=O)O |  | > 64 µg/mL |  | > 64 µg/mL | 34 µM | > 64 µg/mL | > 64 µg/mL |  |
| CN(CC(=O)O)NC(=O)C[C@H](N)C[C@@H](O)CNC(CCN)c1ccccc1 (stereo not given in full) | 32 µg/mL (≈ 83.9 µM) | > 256 µg/mL | 128 µg/mL (≈ 336 µM) | 64 µg/mL (≈ 168 µM) | 2.3 µM | > 256 µg/mL | 256 µg/mL (≈ 671 µM) |  |
| CN(CC(=O)O)NC(=O)C[C@H](N)C[C@@H](O)[C@H](N)CO |  | > 512 µg/mL |  | > 512 µg/mL | 78 µM | > 512 µg/mL | > 512 µg/mL |  |
| CN(CC(=O)O)NC(=O)C[C@H](N)C[C@@H](O)CNCC1CNC1 | 128 µg/mL (≈ 403 µM) | 256 µg/mL (≈ 807 µM) | 128 µg/mL (≈ 403 µM) | 64 µg/mL (≈ 202 µM) | 3.9 µM | 128 µg/mL (≈ 403 µM) | 256 µg/mL (≈ 807 µM) |  |
| CC(C(=O)NN(C)CC(=O)O)[C@H](N)C[C@@H](O)CN (stereo not given in full) |  | ≥ 256 µg/mL |  | ≥ 256 µg/mL | 12 µM | 128 µg/mL (≈ 488 µM) | 128 µg/mL (≈ 488 µM) |  |
| CN(CC(=O)O)NC(=O)C[C@H](N)C[C@@H](O)CN [NEGAMYCIN] | 16 µg/mL (≈ 64.4 µM) | 32 µg/mL (≈ 129 µM) | 16 µg/mL (≈ 64.4 µM) | 32 µg/mL (≈ 129 µM) | 1.7 µM | 16 µg/mL (≈ 64.4 µM) | 16 µg/mL (≈ 64.4 µM) |  |
| CN(CC(=O)O)NC(=O)C[C@H](N)C[C@H](F)CN |  | > 512 µg/mL |  | > 512 µg/mL | 26 µM | > 512 µg/mL | > 512 µg/mL |  |
| CN(CC(=O)O)NC(=O)C[C@H](N)C[C@@H](F)CN |  | 128 µg/mL (≈ 511 µM) |  | 64 µg/mL (≈ 256 µM) | 2.9 µM | 128 µg/mL (≈ 511 µM) | 64 µg/mL (≈ 256 µM) |  |
| CN(CC(=O)O)N(C)C(=O)C[C@H](N)C[C@@H](O)CN |  | > 256 µg/mL |  | > 256 µg/mL | > 100 µM | > 256 µg/mL | > 256 µg/mL |  |
| CN(CC(=O)O)NC(=O)C[C@H](N)C[C@@H](O)[C@@H](N)CO |  | > 128 µg/mL |  | > 128 µg/mL | 7.3 µM | 128 µg/mL (≈ 460 µM) | > 128 µg/mL |  |
| CC(=O)NCCCNC[C@H](O)C[C@@H](N)CC(=O)NN(C)CC(=O)O | > 512 µg/mL | > 512 µg/mL | > 512 µg/mL | > 512 µg/mL | 19 µM | > 512 µg/mL | > 512 µg/mL |  |
| CN(CC(=O)O)NC(=O)C[C@H](N)CCCN |  | 128 µg/mL (≈ 551 µM) |  | 128 µg/mL (≈ 551 µM) | 3.3 µM | 128 µg/mL (≈ 551 µM) | 128 µg/mL (≈ 551 µM) |  |
| CN(CC(=O)O)NC(=O)C[C@H](N)C[C@@H](O)CNCCF | 256 µg/mL (≈ 870 µM) | > 256 µg/mL | 128 µg/mL (≈ 435 µM) | 64 µg/mL (≈ 217 µM) | 2.3 µM | 128 µg/mL (≈ 435 µM) | 64 µg/mL (≈ 217 µM) |  |
| CN(CC(=O)O)NC(=O)C[C@H](N)C[C@@H](O)CNCCCO | 1020 µg/mL (≈ 3340 µM) | > 1020 µg/mL | 128 µg/mL (≈ 418 µM) | 512 µg/mL (≈ 1670 µM) | 11 µM | 256 µg/mL (≈ 836 µM) | 512 µg/mL (≈ 1670 µM) |  |
| CC(CCN)NC[C@H](O)C[C@@H](N)CC(=O)NN(C)CC(=O)O (stereo not given in full) | 32 µg/mL (≈ 100 µM) | 32 µg/mL (≈ 100 µM) | 16 µg/mL (≈ 50.1 µM) | 8 µg/mL (≈ 25 µM) | 0.44 µM | 8 µg/mL (≈ 25 µM) | 16 µg/mL (≈ 50.1 µM) |  |
| CN(CC(=O)O)NC(=O)C[C@H](N)C[C@@H](O)CNCC(F)CN (stereo not given in full) | 128 µg/mL (≈ 396 µM) | 256 µg/mL (≈ 792 µM) | 128 µg/mL (≈ 396 µM) | 128 µg/mL (≈ 396 µM) | 3.6 µM | 256 µg/mL (≈ 792 µM) | 256 µg/mL (≈ 792 µM) |  |
